Measured values reported in the array DNA melting data of Ke et al. (doi:10.1101/2024.01.08.574731).

Experiments:
[1] = folding enthalpy; higher = less favourable; fluorescence melt of hairpins on a sequencing array, two-state fit; details: sodium 0.088 M
In short: (§1)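 Melting temperature and folding enthalpy were obtained by bootstrapped two-state fitting. Fits used Cy3 fluorescence of library hairpins with annealed Cy3 and quencher oligos on a sequenced MiSeq flow cell, imaged in 50 mM Na-HEPES pH 8.0, 25 mM NaCl in 2.5 °C steps up to 60 °C and normalised to pre-quench Cy3 and control constructs. Four replicates were combined by inverse-variance weighting, and fitted temperatures were raised by 9.35 °C to match UV melts.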

[2] = melting temperature; fluorescence melt of hairpins on a sequencing array, two-state fit, raised by 9.35 °C to match UV melts; details: sodium 0.088 M
In short: as §1

Sequence | folding enthalpy [1] [kcal/mol] | Tm [2] [°C]
GCCGGACCGAAAGGTGGC (((..(((....)))))) | -26.9 | 53.4
GCCGGATCGAAAGATGGC (((..(((....)))))) | -17.6 | 46
GCCGGCGAAAGCCCAGGC ((((((....)))..))) | -19.4 | 57.5
GCCGGCGAAAGCCCGGGC ((((((....)))..))) | -17.6 | 62.1
GCCGGCGAAAGCCGAGGC ((((((....)))..))) | -13.4 | 63.1
GCCGGCGAAAGCCGCGGC ((((((....)))..))) | -11.9 | 65.3
GCCGGCGAAAGCCGTGGC ((((((....)))..))) | -13.1 | 58.4
GCCGGGCGAAAGCCGCGC ((..(((....)))..)) | -15.2 | 60.1
GCCGGGCGAAAGCCTTGC ((..(((....)))..)) | -12.4 | 40.2
GCCGGGCGAAAGCGAGGC (((..((....))..))) | -43.3 | 66.1
GCCGGGCGAAAGCGCAGC ((.(.((....)).).)) | -13.2 | 43.3
GCCGGGCGAAAGCGCCGC ((.(.((....)).).)) | -11.5 | 48.7
GCCGGGCGAAAGCTGGGC (((..((....))..))) | -26.3 | 61.2
GCCGGTCGAAAGACGGGC (((.(((....))).))) | -39.9 | 63.9
GCCGTAACGAAAGTTGGC (((..(((....)))))) | -20.9 | 49.4
GCCGTACGAAAGTAGGC (((.(((....)))))) | -33.6 | 67.4
GCCGTAGGAAACTACGAC (.(((((....))))).) | -18.5 | 40.8
GCCGTAGGAAACTGTGGC (((..((....))..))) | -11.4 | 43.3
GCCGTCACGAAAGTGGGC (((..(((....)))))) | -19.5 | 48.5
GCCGTCGAAAGACAGGGC ((((((....)))..))) | -38.8 | 54.4
GCCGTCGAAAGACCAGGC ((((((....)))..))) | -17.5 | 48.9
GCCGTGCGAAAGCACAGC ((.((((....)))).)) | -14 | 61.2
GCCGTGCGAAAGCAGCGC ((..(((....)))..)) | -13.9 | 55.9

Sequence | folding enthalpy [1] [kcal/mol] | Tm [2] [°C]
GCCGTGCGAAAGCAGTGC ((..(((....)))..)) | -12.4 | 44.7
GCCGTGCGAAAGCCTGGC (((..((....))..))) | -20.4 | 56.2
GCCGTGCGAAAGCGCTGC ((.(.((....)).).)) | -19.6 | 49
GCCGTGCGAAAGCTAGGC (((..((....))..))) | -32 | 66.9
GCCGTGCGAAAGCTTGGC (((..((....))..))) | -28.5 | 59.6
GCCGTTACGAAAGTAGGC (((..(((....)))))) | -33.1 | 54.8
GCCGTTCGAAAGAAGGGC (((.(((....))).))) | -44 | 60.2
GCCGTTGGAAACAGTGGC (((..((....))..))) | -14.4 | 43.6
GCCTAACGAAAGTTGGC (((.(((....)))))) | -31.3 | 53.7
GCCTAAGGAAACTTAGGC (((((((....))))))) | -40.1 | 58.3
GCCTACGAAAGTAAGGGC ((((((....)))..))) | -23.9 | 46.8
GCCTACGAAAGTAGAGGC ((((((....)))..))) | -22.7 | 49.3
GCCTACGAAAGTAGCGGC ((((((....)))..))) | -19.5 | 49.6
GCCTACGAAAGTATCGGC ((((((....)))..))) | -24.7 | 40.6
GCCTACGAAAGTATTGGC ((((((....)))..))) | -20.5 | 43.4
GCCTACGCGAAAGCGGGC (((..(((....)))))) | -14.8 | 62.1
GCCTACGGAAACACAGGC ((((..(....)..)))) | -23.3 | 34.6
GCCTACGGAAACATAGGC (((((.(....).))))) | -28.9 | 40.3
GCCTAGCCGAAAGGCGGC (((..(((....)))))) | -14.1 | 59.7
GCCTAGCGAAAGCACGGC (((..((....))..))) | -20.3 | 54.9
GCCTAGCGAAAGCAGGGC (((..((....))..))) | -24 | 62.4
GCCTAGCGAAAGCATGGC (((..((....))..))) | -30.7 | 61.2
